A selection: hits, their analogues and other compounds. The true share with any hit is near 1.7%.
VIM-2 inh = VIM-2 metallo-beta-lactamase inhibitors, primary screen, biochemical, epi-absorbance readout, Pseudomonas aeruginosa enzyme; purified VIM-2, nitrocefin hydrolysis, epi-absorbance fluorescence; inhibition, % at 5.6 µM; 290,000 tested, 0.89% active;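 active means inhibition above the mean of all tested compounds plus 3 SD, cutoff set per screening run, cut at about 7.5% in these data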;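 further: red hydrolysis product quenches plate fluorescence so inhibitors raise well fluorescence; 0% = enzyme with DMSO and 100% = DMSO without enzyme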
Neddylation inh = inhibitors of cullin neddylation, primary screen, biochemical, TR-FRET, uHTS, NAE and Ubc12 | NEDD8-conjugating enzyme Ubc12 (Homo sapiens) + NEDD8-activating enzyme E1 regulatory … | calls only at 25 µM | 360,000 tested, 0.58% active; in the data active means inhibition above about 36%
procasp7 counter = procaspase-7 activators, primary screen, counter-screen for procaspase-3 activator project, biochemical, absorbance, HTS, human; recombinant procaspase-7, Ac-DEVD-pNA absorbance 405 nm; D23A/D198A/D206A triple mutant, cannot self-cleave; scale: DMSO 0, 5 µM enzyme 100; activation, % at 8.5 µM; 330,000 tested, 0.093% active;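 active means percent activation above the screen-wide mean plus 3 SD, cut at about 25% in these data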
Target sequence (P55210 whole entry D23A/D198A/D206A): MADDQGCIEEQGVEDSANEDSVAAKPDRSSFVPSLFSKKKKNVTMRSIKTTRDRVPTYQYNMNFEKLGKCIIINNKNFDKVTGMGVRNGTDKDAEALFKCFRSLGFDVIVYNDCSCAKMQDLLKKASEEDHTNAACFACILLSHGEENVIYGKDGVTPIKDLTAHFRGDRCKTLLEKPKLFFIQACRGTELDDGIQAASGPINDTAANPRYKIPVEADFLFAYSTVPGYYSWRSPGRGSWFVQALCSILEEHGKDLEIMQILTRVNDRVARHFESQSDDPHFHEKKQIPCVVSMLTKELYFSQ
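Test system: Procaspase-7 triple mutant (PC-7 D3A). Also added: Ac-DEVD-pNA substrate, 400 µM as added. Schedule: 1 h enzyme–compound preincubation and 2 h substrate reaction, both 25 °C. Signal: p-Nitroaniline absorbance at 405 nm, read at 0 and 120 min. Control set: low DMSO alone, high DMSO plus 5 µM PC-7.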
PolyA inh = polyadenylation inhibitors in yeast reporter cells, primary screen, luminescence, S. cerevisiae. S. cerevisiae SKY197-pL101 polyadenylation reporter, beta-gal luminescence; efflux-impaired pdr1/pdr3 knockout yeast; score 100 = 6 SD above DMSO. activity score, % at 12 µM. 300,000 tested, 0.02% active;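 active means lowest replicate activity score at least 50, where 100 means six control SD above control mean; inconclusive means lowest score under 50 but half or more replicates reach 50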;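 further: yeast exposed to compound for 9 h at 30 °C; higher score means more reporter readthrough which indicates perturbed polyadenylation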
procasp3 activ = activators of human procaspase-3 D3A mutant, primary screen, biochemical, absorbance, PC-3 D3A mutant, single concentration | Caspase-3 (Homo sapiens), P42574 | recombinant procaspase-3 D3A, Ac-DEVD-pNA absorbance 405 nm | activation, % at 8.5 µM | 330,000 tested, 0.11% active | AID 463141, 2010;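 active means activation above the mean of all tested compounds plus 3 SD, cut at about 21% in these data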;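 further: 0% = DMSO alone and 100% = DMSO wells spiked with extra 5 µM PC-3 D3A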
Target sequence (P42574 whole entry D9A/D28A/D175A): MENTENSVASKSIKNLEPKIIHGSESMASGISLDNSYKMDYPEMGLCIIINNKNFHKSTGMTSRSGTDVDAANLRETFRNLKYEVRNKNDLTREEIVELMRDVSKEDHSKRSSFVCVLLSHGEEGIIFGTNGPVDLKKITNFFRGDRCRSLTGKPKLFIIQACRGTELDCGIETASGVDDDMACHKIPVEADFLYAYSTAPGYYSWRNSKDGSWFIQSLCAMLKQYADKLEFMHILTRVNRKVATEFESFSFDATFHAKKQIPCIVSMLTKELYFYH
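Compound: 8.5 µM single point, 0.8% DMSO / Material: Autoprocessing-dead procaspase-3 D3A mutant enzyme / Timing: 1 h preincubation plus 2 h reaction at 25 °C / Medium: Zinc-free HEPES/NaCl buffer with 0.01% Triton X-100 at pH 7.4 / Technique: 405 nm absorbance of p-nitroaniline, reads at 0 and 120 min / Repeats: one well per compound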
IMP-1 inh = IMP-1 metallo-beta-lactamase inhibitors, primary screen, biochemical, epi-absorbance readout, Pseudomonas aeruginosa enzyme; 290,000 tested, 0.45% active; AID 1556, 2009; purified IMP-1, nitrocefin hydrolysis, epi-absorbance fluorescence; inhibition, % at 5.6 µM; metallo-beta-lactamase IMP-1 (Pseudomonas aeruginosa);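 active means inhibition above the mean plus 3 SD of all compounds in the same screening run, cut at about 4.5% in these data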;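 further: 0% = IMP-1 with DMSO and 100% = DMSO wells lacking enzyme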
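System: purified IMP-1; amount: IMP-1 0.2 nM before substrate addition; compound: single dose, 5.6 µM; times: 25 °C, 15 min preincubation, 25 min reaction; signal: Epi-absorbance via hydrolysed-nitrocefin quenching of white-plate fluorescence, 480/530 nm, EDTA stop; benchmarks: DMSO with and without IMP-1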
Numbers without * were called inactive; i = inactive; ? = inconclusive; · = no result given; + = active, no number.

SMILES	VIM-2 inh	Neddylation inh	procasp7 counter	PolyA inh	procasp3 activ	IMP-1 inh
Cc1cccc(N=c2oc3cc(O)ccc3cc2C(N)=O)c1	0	+	-4	18	-7	-1
Cc1ccc(NC(=O)CCCN2C(=O)/C(=C/C=C/c3ccccc3)SC2=S)cc1	1	i	-24	-18	-14	7.2*
Cc1ccc(C2C(C(=O)c3cccs3)=C(O)C(=O)N2c2nnc(C)s2)cc1 (stereo unspecified)	20*	i	-18	7	-8	20*
CNc1nc(Sc2ccccc2)cc(C(F)(F)F)n1	-4	i	7	-15	0	-2
COc1ccc(NC(=O)Cn2c(CCC(=O)O)ccc2-c2ccccc2)cc1	-3	i	-3	-4	1	-2
COc1ccc(C(C(=O)NC2CCCC2)N(C(=O)c2snc(C(N)=O)c2N)c2ccccc2OC)cc1OC (stereo unspecified)	-3	+	5	-14	7	-3
CC(C)NS(=O)(=O)c1ccc(CCC(=O)Nc2ccc3c(c2)OCCO3)cc1	-2	i	3	-8	8	-4
Cc1ccc(NC(=O)C2=C(C(=O)O)CCCC2)cc1Br	3	i	3	15	-7	13*
CN(C)CCCN1C(=O)c2oc3ccc(Cl)cc3c(=O)c2C1c1cccnc1 (stereo unspecified)	1	i	-34	1	-11	6.4*
C/C(N)=C(/C#N)C(=O)COC(=O)CCSc1ccccc1	-1	i	4	3	0	-2
CC1(C(=O)OCC(=O)Nc2nc(-c3ccc(F)c(F)c3)cs2)CC1(Cl)Cl (stereo unspecified)	-1	i	1	14	0	-1
CC(=O)c1sc(NCc2ccccc2)nc1C	0	i	-1	1	-3	28*
CC(=O)OCCn1c(C)[n+](CCOC(C)=O)c2cc(Cl)c(Cl)cc21	1	i	12	-4	-2	-1
COc1ccc(N(C)C(=O)c2cn(C)c(=O)c3cc(OC)c(OC)cc23)cc1	0	i	3	8	-5	-2
COc1ccccc1CCn1cnc2c3cc(C)ccc3n(C)c2c1=O	-3	+	4	-15	0	-4
CC1(C)Cc2c(cnn2-c2cccc(F)c2)C(NC(=O)CSc2ccncc2)C1 (stereo unspecified)	-2	i	8	-8	-7	-3
CCn1c(=O)n(CC)c2cc(N3CCCC3)c(NC(=O)c3ccccc3OC)cc21	-1	i	-1	-4	-7	-4
O=C(N/N=C/c1cn(-c2ccccc2)nc1-c1cccs1)c1ccncc1	-3	+	-32	-13	-30	-5
COc1ccc(CNC2CCCCC2C)c(OC)c1 (stereo unspecified)	-3	+	-1	·	-2	-2
S=c1[nH]nc(-c2ccco2)n1-c1ccccc1Cl	16*	i	1	-5	0	-3
O=C1C2C3C=CC(C4CC34)C2C(=O)N1Cc1ccccc1 (stereo unspecified)	-3	i	-8	12	-2	-3
O=C1/C(=C/c2ccncc2)SC(=S)N1Cc1ccccc1	1	i	-9	-9	-5	6.2*
O=C(COC(=O)c1cccnc1Cl)c1ccc(F)cc1	0	i	8	27	9	-1
COc1ccc(C(=O)Nc2ccc(NC(=O)c3cccs3)c(OC)c2)cc1Cl	-3	·	-1	·	12	-2
COc1ccc(OC)c(C2Nc3c(Cl)ccc(C(=O)O)c3C3C=CCC32)c1 (stereo unspecified)	-1	i	-6	-13	-7	11*
SMILES	VIM-2 inh	Neddylation inh	procasp7 counter	PolyA inh	procasp3 activ	IMP-1 inh
COc1ccc(NC(=O)Cn2nnc(C(=O)Nc3ccccc3C)c2N)cc1	0	i	5	10	0	-4
COc1cc(/C=C2/SC(=S)N(Cc3ccccc3)C2=O)ccc1O	3	i	0	19	-11	4.7*
CC1(C)Cc2c(C#N)c(N)sc(=S)c2CS1	1	i	-22	4	-25	6.4*
COC(=O)c1ccc(=O)c2nc3/c(=C/O)c(O)cc(=O)c3[nH]c12	18*	i	0	·	-4	3
CCc1cc2c(=O)[nH]c(-c3ccncc3)nc2s1	0	+	4	15	-13	0
O=C(Cn1cnc2c(NCc3ccccc3)ncnc21)NCc1ccccc1	·	i	0	·	2	·
O=C(Nc1cccc2cccnc12)c1ccc2c(c1)OCCO2	-3	i	-2	-22	-1	-4
c1ccc2c(N3CCCCC3)nc(N3CCCC3)nc2c1	11*	i	3	12	-5	-3
CCNC(=S)NNC(=O)c1csc2c1CCC(C)C2 (stereo unspecified)	0	i	-22	4	-1	-1
CNC(=S)N/N=C/c1ccc(-c2cc([N+](=O)[O-])ccc2Cl)o1	-1	i	-1	-22	5	-2
N#CC1=C(S)N(c2ccccc2)C(c2ccc(-c3cc(Cl)ccc3Cl)o2)NC1=O (stereo unspecified)	-3	i	-25	5	-15	0
O=c1c(NCCc2ccccc2)c(-c2ccccc2)c1=O	0	i	-2	-6	1	-1
Cn1nnc2cc(C(=O)NC(C)(C)C)ccc21	-1	i	8	-3	3	-1
CC(C)c1ccccc1NC(=O)COC(=O)CCN1C(=O)/C(=C\C=C\c2ccccc2)SC1=S	-6	i	-12	-8	-29	-1
Cc1nn(CCc2n[nH]c(=S)n2-c2ccc(F)cc2)c(C)c1[N+](=O)[O-]	-1	i	-14	11	-2	-3
CCCn1c2ccc(F)cc2c2nnc(SCCN3CCCCC3)nc21	5	i	-5	-20	2	-1
CN(C)CCCNc1ncnc2sc(-c3ccccc3)cc12	1	i	2	0	0	0
Cc1c(NC(=S)N/N=C/c2cccc(O)c2)c(=O)n(-c2ccccc2)n1C	10*	i	1	2	3	-2
O=C(c1cc(COc2ccc(F)cc2Cl)on1)N1CCc2sccc2C1	-2	i	5	-13	8	-1
CCN1CCN(c2c(/C=C3\SC(=S)N(Cc4ccco4)C3=O)c(C)c(C#N)c(=O)n2C)CC1	1	i	-15	12	0	6.4*

Assay outcomes as filed in PubChem BioAssay.
